This is an account of results in ChEMBL document CHEMBL3272210, “Effect of the solvent-dependent conformational system of hydroxyureas on predicted vs. observed log P” (J Med Chem, 1977).

Data set [1] is described as follows: Octanol-water partition coefficient, log P of the compound after 72 hrs. Type of data set: physicochemical. The method in brief:
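Known amounts (100 mg, 500 mg, 1.0 g) are shaken in equal volumes of 1-octanol and water pH 7.4 for 72 h, the optimal time. The aqueous layer is lyophilized, and the recovered compound is weighed and purity-checked. Values were cross-checked by colorimetry or UV for some compounds.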

For data set [2], the species on record is Rattus norvegicus. Kind of data set: Inhibition of rat hepatoma ribonucleotide reductase using ATP relative to hydroxyurea. The method, boiled down:
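Same 32P-CDP reduction assay, 30 min, 37 °C, ATP 2.1 mM, aqueous inhibitor. Each determination includes hydroxyurea as positive control. ID50 (four levels, two trials each) is divided relative to that run's hydroxyurea ID50, and ratios are averaged across determinations.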

For data set [3], the system named is L1210. Description: Antitumor activity against mouse L1210 cells xenografted in host assessed as growth inhibition treated ip for 9 days. The class given is functional.
The species named for data set [4] is Rattus norvegicus. Description: Inhibition of rat hepatoma ribonucleotide reductase using ATP. The method, boiled down: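 Partially purified rat Novikoff ascites hepatoma reductase (~0.2 mg) in pH 7 phosphate (8.3 mM) with 2.1 mM ATP, 4.2 mM MgAc2, Fe2+ (0.04 mM), 6.3 mM DTT, 1.0 μM rat thioredoxin and 0.17 mM 32P-CDP. Aqueous inhibitor is present before enzyme is added on ice, then 37 °C for 30 min. Perchloric acid stop, Dowex-50 product separation. Four concentrations, duplicate trials, ID50 by graphing/extrapolation.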

Data set [5] is filed under the species Rattus norvegicus. Description: Inhibition of rat hepatoma ribonucleotide reductase using ATP and Me2SO solvent. The method in brief: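 Rat Novikoff ascites hepatoma reductase, partially purified, assayed in 8.3 mM phosphate pH 7, 2.1 mM ATP, 4.2 mM MgAc2, 0.04 mM ferrous ammonium sulfate, 6.3 mM DTT, 1.0 μM thioredoxin, 0.17 mM 32P-CDP. Inhibitor is predissolved in DMSO and diluted to 1% DMSO final, then added on ice before enzyme, followed by 30 min at 37 °C. Dowex-50 readout. ID50 extrapolated from four concentrations tested in duplicate.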

The species entered for data set [6] is Rattus norvegicus. Kind of data set: Inhibition of rat hepatoma ribonucleotide reductase using ATP and Me2SO solvent relative to hydroxyurea.

Some results are limits rather than exact numbers.

For the molecule `CC(C)NC(=O)NO`, the logP (commonly a log measure of how a compound divides between an organic and an aqueous phase) at 72 h in data set [1] was 0.2. Besides, the Ratio in data set [2] was found to be 19. The T/C (usually the ratio of treated to control) in data set [3] is below 125%. In data set [4], this molecule came in with an ID50 of 800 µM.
`CCNC(=O)NO` returned a logP at 72 h in data set [1] of -0.76. Besides, the T/C in data set [3] is reported as 137%.
`O=C(NO)Nc1ccccc1` showed a logP at 72 h in data set [1] of 0.41.
On to `NC(=O)NO` [HYDROXYUREA], for which the logP at 72 h in data set [1] was -1.27. In data set [2], the Ratio was 1. In data set [3], the T/C amounted to 291%. This molecule yielded an ID50 in data set [4] of 110 µM.
As to `O=C(NO)Nc1ccc(Cl)cc1`, the logP at 72 h in data set [1] was 1.39.
Consider `CCN(O)C(N)=O`, for which the logP at 72 h in data set [1] was -0.1. Further, the Ratio in data set [2] stood at 1.5. The T/C in data set [3] is recorded as 168%. In addition, the ID50 in data set [4] was 170 µM.
Regarding `CC(C)(C)NC(=O)NO`, the logP at 72 h in data set [1] was determined as 0.5. In addition, the Ratio in data set [2] was 9.5. For the same molecule, the ID50 in data set [5] is 400 µM.
As for `CCCNC(=O)NO`, in data set [1], the logP at 72 h worked out at 0.22. The Ratio in data set [2] and in data set [6] was 3.8 each time. In addition, the T/C in data set [3] came out at 146%. Also, the ID50 in data set [4] and in data set [5] was 340 µM each time.
In the case of `CN(O)C(N)=O`, the log partition coefficient (logP) at 72 h in data set [1] was -0.46. For the same molecule, the Ratio in data set [2] was 0.9. Further, the T/C in data set [3] is listed as 162%. Moreover, the ID50 in data set [4] is 100 µM.
On to `CCCCNC(=O)NO`, for which the logP at 72 h in data set [1] turned out to be 0.32. Moreover, the Ratio in data set [2] came out at 6.8. In data set [5], this molecule had an ID50 of 750 µM.
